In the EternaBench riboswitch data:

Tested on: MS2 coat protein
Assay: apparent Kd, MS2 coat protein; higher = weaker binding; RNA-MaP array; FMN 200 µM where present
Summary of the method: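 Stalled E. coli RNA polymerase produced the designs on Illumina sequencing-chip clusters. SNAP-549-labelled MS2 coat protein was added from 0.7 or 1.5 nM, doubling to 3 µM, without and then with constant ligand, in 100 mM Tris-HCl pH 7.5, 80 mM KCl, 4 mM MgCl2, BSA, DTT, yeast tRNA and Tween-20. The apparent Kd is the median of filtered per-cluster fits of green signal normalised to red-channel RNA signal and control-cluster median Fmax.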

[1] = designed as: OFF switch for flavin mononucleotide, no ligand
[2] = ligand present: flavin mononucleotide, designed as: OFF switch for flavin mononucleotide
[3] = designed as: ON switch for flavin mononucleotide, no ligand
[4] = ligand present: flavin mononucleotide, designed as: ON switch for flavin mononucleotide

Sequence	apparent Kd [1]	apparent Kd [2]	apparent Kd [3]	apparent Kd [4]
ACCUCACAUGAGGAUCACCCAUGUCAGGAUAUCUAAUGUAGUAGCGUUCCCGACGCUAAGAGAAGGGACAUUAA	15.9 nM	22 nM	–	–
CCUGGUUGGUAAGGAUAUCCUACACUAUUCUGACCCGUGCAAGCUACAUGAGGAUCACCCAUGUGGGAGAAGGUGCGUCAACGU	12.8 nM	12 nM	–	–
UCUGCCGCCGUGAGGAUAUGCCCGCGCGCACGCGGGCAGAAGGCACAUGAGGAUCACCCAUGUCCCGCGGUUUU	17.6 nM	38.1 nM	–	–
CCGGAAAUAGAGGAUAUAGGAGUCGAUAGACUCCUAGAAGGCUAUACAUGAGGAUCACCCAUGUGUCCUACCGG	17.4 nM	39.6 nM	–	–
UCUACAUAAAUUCAUCAAUACAGAAAGGAUAUGAGAUACAUGAGGAUCACCCAUGUGCAUGUGAAUUAGAAGGUUCAAUUAACU	14.4 nM	11.1 nM	–	–
GCUAUUGAUGUAGGAUAUGAUAUAGAAGCUAUGUCAGAAGGACAUGAGGAUCACCCAUGUCAAUGGAUGGAGAGAAGAAAUGGC	62.6 nM	75 nM	–	–
UUAAGGGACUGAGGAUAUACAUGAAUUAUUUUUGUAGAAGGCAGAUUGUUAGUUUAUUCACUAUACAUGAGGAUCACCCAUGUU	27.4 nM	20.1 nM	–	–
GGAUGACAAAGUCAUCCAAUUCGAACAUGAGGAUCACCCAUGUAGGAUAUCGUACUCAAAGAGUACGAGAAGGACAUGUGCUUU	40.3 nM	154 nM	–	–
ACAUACAUUCGAGGAUAUCGGUGAUUAAUUUUACGAGAAGGCGAUAUAAGAUUUAAUAUUUUAGACAUGAGGAUCACCCAUGUA	–	–	27.6 nM	22.7 nM
CAGCUACCCGAUAUGGGUUCAUGUGCAGAAGGCCAGGUACAUGAGGAUCACCCAUGUAAAGAUAUGGAGGAUAUGUUAGUGAAU	–	–	149 nM	8.99 nM
GGAUGAUAGACAGGAUAUUGAUUGUAAUUAUGUCAAGAAGGGUCUUUGAUUUAAACGACCAGUUACAUGAGGAUCACCCAUGUU	–	–	30.7 nM	21 nM
ACCAACAGGGUUGGUACCGGCGCGCAGGAUAUGCUUGCCUACAUGAGGAUCACCCAUGUCUAAAUGCAGAAGGGUGAGCUGAGC	–	–	193 nM	114 nM
UUAGUAUUGCAAGGAUAUGUUUAUGAUAUUUUUCCUCUUACAUGAGGAUCACCCAUGUUUAACUUACAGAAGGUGCUAUGAUUU	575 nM	1030 nM	–	–
UGUGCAGAAGGAUAUGCGUAAGCUCGGUGACGAGCAGGUCUACAUGAGGAUCACCCAUGUAGAAGGUCUGUACU	16.8 nM	17.9 nM	–	–
UAACGACACGCAGGAUAUCUAACAUGAGGAUCACCCAUGUCAGAUGACAGGGUCGCUUUACUGGCAGAGAAGGGCGAUCGAUAC	7.44 nM	11.2 nM	–	–
AAGACUAGAGGAUAUACAUGAGGAUCACCCAUGUAACUGUCAGGAGACUGACGGAGAUGUAGAAGGCUAGUCAA	17 nM	34.1 nM	–	–
CCCACGUCAGGAUAUCCAAAGGUCCGAAAUAACGGUACUUUGGAGAAGGGACAUGAGGAUCACCCAUGUCCUCG	18.9 nM	28.8 nM	–	–
UUUUAGUGAGGAUAUACAUUUUUUUAAUUAUUUAUAAUAUUACAUGAGGAUCACCCAUGUAGAAGGCACAUUUU	24.3 nM	22.4 nM	–	–
CUUUUGUGAGGAUAUUCGUAGUAGGGUCAUGGCACUAUUAUGAAGAAGGCACAUGAGGAUCACCCAUGUACCUU	15.3 nM	26.8 nM	–	–
UUAAUAAAGUAAGGAUAUACAUGAGGAUCUCUCGUAGAAGGUACUAUACAUGAGGAUCACCCAUGUGCCGGUCCGUAGACUGGA	–	–	387 nM	796 nM
AUAGUGCCGGAGAAGGACGUACCACAUGUUGAUCACCGAUAUAAGGAACGUAGGAUAUUCGACAUGAGGAUCACCCAUGUGGAU	–	–	101 nM	64.7 nM

Sequence	apparent Kd [1]	apparent Kd [2]	apparent Kd [3]	apparent Kd [4]
AGCCUACAUGAGGAUCACCCAUGUCAGGAUAUCUCGCAACGUGUCAAGUUCACGUCGCAGAGAAGGGACUCGGG	55.7 nM	54 nM	–	–
CAGUACUGAGGAUAUACAUGAGGAUCACCCAUGUAUCCAAGCUAGGAAACUAGCAAAUGUAGAAGGCAGUACUG	34.1 nM	519 nM	–	–
GUGUACAGAGGAUAUACUCAUGGAGUUACGAAAGUAACUUCACAUGAGGAUCACCCAUGUAGAAGGCUGUACAC	473 nM	293 nM	–	–
AGUGAUUGCUGUGUCAGUUCACAUGAGGAUCACCCAUGUAGCUAGGAUAUCCGCAGUUACUGCUAGGAGAAGGAGCAAGGUGGC	8.6 nM	12.1 nM	–	–
ACAUAGUAAGGAUAUGCUGCUCGUCACUUGCGUGAUGAGUAGCAGAAGGUACAUGAGGAUCACCCAUGUAAAAA	25.3 nM	19.1 nM	–	–
AAAAAACAUGAGGAUCACCCAUGUCCUCGGACGUGAGGAUAUGUACAGACUUCGGUCUGUACAGAAGGCACGUCAA	–	–	512 nM	446 nM
AGCCGAGUAGGAUAUGCAUACUUACAGGAAAGCUGUAUGGUACAUGAGGAUCACCCAUGUAGAAGGGCUCUGAA	25 nM	21.2 nM	–	–
GCGUAAUAGGUGUAGCUAGUCGUACAAGAAGGGUGGUGAACAUGAGGAUCACCCAUGUGGUCAAUACAGGAUAUUGUUAUACGC	–	–	832 nM	112 nM
CUGAUGUUAGGAUAUCAGGCGCCCGCCACUAGCAAGGCGCAUGAGAAGGGACAUGAGGAUCACCCAUGUAGUAA	28.1 nM	50 nM	–	–
CUUUUGUGAGGAUAUUAGUAGUAAAUAAAUAAAAUUAUUACUGAGAAGGUACAUGAGGAUCACCCAUGUUCCUC	18.3 nM	25.5 nM	–	–
GCCAUCGCAUGAGGAUAUAAAAUUAUAAUUAAAUUAGAAGGCAUGUCAUAAGACAUGAGGAUCACCCAUGUAGUUAAGAUGGCA	–	–	483 nM	132 nM
ACCGUUGAAGCAGGAUAUUAUAGCGCCAGCGUAUAAGAAGGGCUUCAACAUGAGGAUCACCCAUGUUGGAGUACCUCAAAAGUG	5.53 nM	23.7 nM	–	–
ACAUGAGGAUCACCCAUGUAGAAUGAAGAAGGUAGAUACUUGAGACUCACCCAUGUACAUAGGACUAAGGAUAUUCUAAUAAUU	–	–	14.1 nM	10.7 nM
GAUUACAUGAGGAUCACCCAUGUACAGGUGAUUCUCGGUACGAGAAGGGCGGAGGGUCACCACACGCAGGAUAUCGAGCAAAGG	231 nM	65.4 nM	–	–
AAUUGACACGUAGGAUAUCGCUCUAAUUAAACACGAGAAGGACGUACAUGAGGAUCACCCAUGUUAAAUGGUGUAGAUAAGUUG	172 nM	479 nM	–	–
AAAAAGUGAGGAUAUGCGCUGUCCUGUAGACACGAGCAGUCGUAGAAGGCACAUGAGGAUCACCCAUGUUUAAA	27.6 nM	20.2 nM	–	–
UUUGGUUGUGUAGGAUAUGUGUGGCGGGCUGGCACAGAAGGACAUGAGGAUCACCCAUGUGGUUUGGGUUGGGUGGUUGGCCCG	943 nM	771 nM	–	–
GGACGGUUUGUCAGGAUAUGCUCUACCUCGGUAGAGCAGAAGGGACAUGAGGAUCACCCAUGUGAAAACUGUUC	22.8 nM	25.2 nM	–	–
AAACACGGACAUGAGGAUCACCCAUGUGGCGAAAGCCUUGGGAGAAGGCCGAUAGCAAAGCUAUCGGAGGAUAUCCAUACCGUG	–	–	19.8 nM	7.72 nM
AGUGUCAUCGAGAAGGCCUCGACAUGAGGAUCACCCAUGUUGUUAUAUGGGAGGAUAUCGAUGAUACAGCUACGUUUCGUAGCA	–	–	51.6 nM	14.7 nM
GCAAAGCCUGACAUGAGGAUCACCCAUGUUAGAUUGUUAUGUCAGGAUAUUGUCUAGCAACUAGACAAGAAGGGAUGCUUUGCU	–	–	369 nM	27.6 nM
